Measurements of several laboratories.
Lines come from different studies, so protocols differ.
Target: Mitogen-activated protein kinase kinase kinase 20 (MAP3K20, Homo sapiens, UniProt Q9NYL2)

Structure (SMILES) | assay | conditions | remaining binding
Cc1c(NC(=O)c2cc(C(N)=O)nc3cc(F)ccc23)c(C(F)(F)F)nn1Cc1ccc(C(C)(C)C)cc1 | cell-free assay, competition with immobilised ligand | 1 µM | 100%
CN(CCCC(F)(F)F)c1nccc(-c2cnn3ncccc23)n1 | binding | 1 µM | 88%
CCCOc1ccc([C@@H]2[C@@H](C(=O)O)[C@H](c3ccc4c(c3)OCO4)CN2CC(=O)Nc2c(CC)cccc2CC)cc1 | cell-free assay, competition with immobilised ligand | 1 µM | 100%
F[C@@H]1CCN(c2nccc(-c3cnn4ncccc34)n2)C1 | binding | 1 µM | 76%
Cc1cc(-n2nc(Cc3cc(F)cc(C(F)(F)F)c3)nc2C)ccc1C(N)=O | cell-free assay, competition with immobilised ligand | 1 µM | 99%
Cc1cnc(Nc2ccc(C(=O)N3CCC(N4CCCC4)CC3)cc2)nc1-c1cc2ccccc2s1 | binding, competition with immobilised ligand | 1 µM | 43%
CCN1CCN(Cc2ccc(C(=O)Nc3ccc(C)c(Oc4ccc5c(c4)CC(=O)N5)c3)cc2C(F)(F)F)CC1 | binding, competition with immobilised ligand | 1 µM | 100%
CN(C(=O)c1ccccc1)c1cc(N(C)c2ccc3c(c2)CCc2ccc(C(=O)NCCN4CCOCC4)cc2C3=O)ccc1F | cell-free assay, competition with immobilised ligand | 1 µM | 82%
O=C(NCCCN1CCOCC1)c1ccc(Nc2nccc(-c3cc4ccccc4s3)n2)cc1 | binding, competition with immobilised ligand | 1 µM | 62%
FC(F)(F)Oc1cccc(-c2cnc3ccc(-c4ccncc4)nn23)c1 | binding, competition with immobilised ligand | 5 µM | 20%
COc1cnc(Nc2cccc(S(N)(=O)=O)c2)nc1N1CCN(c2ccccc2)C(=O)C1 | binding, competition with immobilised ligand | 1 µM | 100%
C[C@@H]1CCN(c2nccc(-c3cnn4ncccc34)n2)C1 | binding | 1 µM | 100%
O=C(c1ccc(Nc2ncc(Cl)c(-c3ccc(Cl)s3)n2)cc1)N1CCC(N2CCCC2)CC1 | binding, competition with immobilised ligand | 1 µM | 65%
Cc1cc(C)c(-n2ccn3nc(-c4cccnc4)cc23)cc1NC(=O)c1cc(C#N)cc(S(F)(F)(F)(F)F)c1 | cell-free assay, competition with immobilised ligand | 0.1 µM | 97.5%
CN(C)c1nccc(-c2cnn3ncccc23)n1 | binding | 1 µM | 100%
O=C(NCC1CCOCC1)c1n[nH]cc1NC(=O)c1c(F)cccc1F | binding, competition with immobilised ligand | 1 µM | 100%
CN(C)c1nccc(-c2cnc3ncccn23)n1 | binding | 1 µM | 89%
C=CC(=O)N1CCC(C(=O)NCC(=O)N2CCN(c3nc(-c4cnc(N)nc4C(F)F)nc(N4CCOCC4)n3)CC2)CC1 | binding, competition with immobilised ligand | 1 µM | 100%
N[C@H]1CCN(c2nccc(-c3cnn4ncccc34)n2)C1 | binding | 1 µM | 99%
Nc1ncc2c(n1)-c1c([nH]c3ccc(C#CC4CC4)cc13)CCCC2 | binding, competition with immobilised ligand | 1 µM | 93%
CCOC(=O)c1cc2cc(-c3cc(C(=O)NCc4ccc(C(=O)O)cc4)nn3C)ccc2[nH]1 | cell-free assay, competition with immobilised ligand | 0.1 µM | 87%
CN(C)c1ncc(F)c(-c2cnn3ncccc23)n1 | binding | 1 µM | 96%
